Measurements published in ChEMBL document CHEMBL1127562, “N-substituted spirosuccinimide, spiropyridazine, spiroazetidine, and acetic acid aldose reductase inhibitors derived from isoquinoline-1,3-diones. 2” (J Med Chem, 1994).
The source made the active and inactive calls. No cut-off for these calls is given here.

Legend:
[1] = target: Aldo-keto reductase family 1 member B1 (Bos taurus) (UniProt P16116); experiment: Inhibition of aldose reductase activity in partially purified bovine lens preparation at 10e-5 M
Outline: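 Partially purified bovine lens aldose reductase. Reduction of DL-glyceraldehyde substrate followed spectrophotometrically. Activity expressed as average inhibition at the tested concentrations, 1×10^-5, 1×10^-6, 1×10^-7 and 4×10^-6 M as printed; IC50 in M where given.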

Rattus norvegicus [2] = experiment: Tested for in vivo inhibition of galactitol accumulation in the sciatic nerve of galactose-fed rats at the dose of 91.6 (mg/kg/day); NS=Not significant; assay type: functional, organism-based
Outline: (§1)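 Rats fed a 20% galactose diet for 4 days, with test compound given in the diet at the stated daily dose (mg/kg/day). Read-out is inhibition of galactitol (polyol) accumulation in sciatic nerve. Values are % inhibition, mean ± SEM of six animals; p < 0.01 unless marked (some p < 0.05). NS = no significant inhibition of polyol accumulation. Tolrestat was the reference standard.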

Rattus norvegicus [3] = experiment: Tested for in vivo inhibition of galactitol accumulation in the lens of galactose-fed rats at the dose of 91.6 (mg/kg/day); NS=Not significant; assay type: functional, organism-based; conditions: Lens of camera-type eye
Outline: (§2)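 Galactosemic rats were fed 20% galactose for 4 days, with the compound mixed into the diet. […] galactitol accumulation was measured, and activity is given as % inhibition at the stated daily dose (mg/kg/day). Values are mean ± SEM of six animals; p < 0.01 unless indicated. NS means no significant inhibition of polyol accumulation.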

Rattus norvegicus [4] = experiment: Tested for in vivo inhibition of galactitol accumulation in the lens of galactose-fed rats at the dose of 0.9 (mg/kg/day); NS=Not significant; assay type: functional, organism-based; conditions: Lens of camera-type eye
Rattus norvegicus [5] = experiment: Tested for in vivo inhibition of galactitol accumulation in the sciatic nerve of galactose-fed rats at the dose of 10.8 (mg/kg/day); assay type: functional
Outline: (§3)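 Rats were given a 20% galactose diet for 4 days, with the test compound administered in the diet. Sciatic nerve galactitol accumulation was measured, and activity is given as % inhibition at the stated daily dose (mg/kg/day). Values are mean ± SEM, n = 6 animals; p < 0.01 unless indicated. NS means no significant inhibition of polyol accumulation.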

Rattus norvegicus [6] = experiment: Tested for in vivo inhibition of galactitol accumulation in the lens of galactose-fed rats at the dose of 10.8 (mg/kg/day); assay type: functional, Lens of camera-type eye
Rattus norvegicus [7] = experiment: Tested for in vivo inhibition of galactitol accumulation in the sciatic nerve of galactose-fed rats at the dose of 102.8 (mg/kg/day); NS=Not significant; assay type: functional, organism-based; outline: as §3
[8] = target: Aldo-keto reductase family 1 member B1 (Bos taurus) (UniProt P16116); experiment: Inhibition of aldose reductase activity in partially purified bovine lens preparation at 4*10 e-8 M
Rattus norvegicus [9] = experiment: Tested for in vivo inhibition of galactitol accumulation in the lens of galactose-fed rats at the dose of 102.8 (mg/kg/day); NS=Not significant; assay type: functional, organism-based; conditions: Lens of camera-type eye
Rattus norvegicus [10] = experiment: Tested for in vivo inhibition of galactitol accumulation in the sciatic nerve of galactose-fed rats at the dose of 1.1 (mg/kg/day); NS=Not significant
Rattus norvegicus [11] = experiment: Tested for in vivo inhibition of galactitol accumulation in the sciatic nerve of galactose-fed rats at the dose of 47.9 (mg/kg/day); assay type: functional; outline: as §3
Rattus norvegicus [12] = experiment: Tested for in vivo inhibition of galactitol accumulation in the lens of galactose-fed rats at the dose of 47.9 (mg/kg/day); assay type: functional, Lens of camera-type eye
Rattus norvegicus [13] = experiment: Tested for in vivo inhibition of galactitol accumulation in the sciatic nerve of galactose-fed rats at the dose of 10.0 (mg/kg/day); NS=Not significant; assay type: functional, organism-based; outline: as §3
Rattus norvegicus [14] = experiment: Tested for in vivo inhibition of galactitol accumulation in the lens of galactose-fed rats at the dose of 5.3 (mg/kg/day); NS=Not significant; assay type: functional, organism-based; conditions: Lens of camera-type eye
Rattus norvegicus [15] = experiment: Tested for in vivo inhibition of galactitol accumulation in the sciatic nerve of galactose-fed rats at the dose of 5.3 (mg/kg/day); NS=Not significant; assay type: functional, organism-based; outline: as §1
Rattus norvegicus [16] = experiment: Tested for in vivo inhibition of galactitol accumulation in the sciatic nerve of galactose-fed rats at the dose of 9.9 (mg/kg/day); NS=Not significant; assay type: functional, organism-based; outline: as §1
Rattus norvegicus [17] = experiment: Tested for in vivo inhibition of galactitol accumulation in the lens of galactose-fed rats at the dose of 85 (mg/kg/day); assay type: functional, Lens of camera-type eye; outline: as §2
Rattus norvegicus [18] = experiment: Tested for in vivo inhibition of galactitol accumulation in the lens of galactose-fed rats at the dose of 26.8 (mg/kg/day); NS=Not significant; assay type: functional, organism-based; conditions: Lens of camera-type eye
Rattus norvegicus [19] = experiment: Tested for in vivo inhibition of galactitol accumulation in the sciatic nerve of galactose-fed rats at the dose of 26.8 (mg/kg/day); assay type: functional; outline: as §3
Rattus norvegicus [20] = experiment: Tested for in vivo inhibition of galactitol accumulation in the sciatic nerve of galactose-fed rats at the dose of 85 (mg/kg/day); assay type: functional; outline: as §1
Rattus norvegicus [21] = experiment: Tested for in vivo inhibition of galactitol accumulation in the sciatic nerve of galactose-fed rats at the dose of 46.1 (mg/kg/day); NS=Not significant; assay type: functional, organism-based; outline: as §3
Rattus norvegicus [22] = experiment: Tested for in vivo inhibition of galactitol accumulation in the lens of galactose-fed rats at the dose of 46.1 (mg/kg/day); NS=Not significant; assay type: functional, organism-based; conditions: Lens of camera-type eye
Rattus norvegicus [23] = experiment: Tested for in vivo inhibition of galactitol accumulation in the lens of galactose-fed rats at the dose of 24.5 (mg/kg/day); NS=Not significant; assay type: functional, organism-based; conditions: Lens of camera-type eye
Rattus norvegicus [24] = experiment: Tested for in vivo inhibition of galactitol accumulation in the sciatic nerve of galactose-fed rats at the dose of 24.5 (mg/kg/day); assay type: functional; outline: as §3
Rattus norvegicus [25] = experiment: Tested for in vivo inhibition of galactitol accumulation in the lens of galactose-fed rats at the dose of 24 (mg/kg/day); NS=Not significant; assay type: functional, organism-based; conditions: Lens of camera-type eye
Rattus norvegicus [26] = experiment: Tested for in vivo inhibition of galactitol accumulation in the sciatic nerve of galactose-fed rats at the dose of 24 (mg/kg/day); NS=Not significant; assay type: functional, organism-based; outline: as §3

CCCN1C(=O)c2ccccc2C(CC(=O)NC(=O)OC)C1=O (stereo unspecified)
inhibition [1]: inactive | inhibition (Rattus norvegicus [2]): inactive | inhibition (Rattus norvegicus [3]): inactive

CC(C)=NN1C(=O)CC2(C(=O)N(Cc3ccc(Br)cc3F)C(=O)c3ccccc32)C1=O (stereo unspecified)
inhibition [1]: inactive | inhibition (Rattus norvegicus [4]): inactive | Inhibition (Rattus norvegicus [5]): 82% | Inhibition (Rattus norvegicus [6]): 30%

O=C(O)CC1C(=O)N(Cc2ccc(Br)cc2F)C(=O)c2ccccc21 (stereo unspecified)
inhibition (Rattus norvegicus [7]): inactive | inhibition [8]: 50% | inhibition (Rattus norvegicus [9]): inactive

CCN1C(=O)CC2(C(=O)N(C)C(=O)c3ccc(Cl)cc32)C1=O (stereo unspecified)
inhibition [1]: inactive | inhibition (Rattus norvegicus [10]): inactive

COC(=O)NC(=O)CC1C(=O)N(C)C(=O)c2ccc(C(F)(F)F)cc21 (stereo unspecified)
inhibition [1]: 51% | Inhibition (Rattus norvegicus [11]): 52% | Inhibition (Rattus norvegicus [12]): 26%

O=C1CC2(C(=O)N1CC(F)(F)F)C(=O)N(Cc1ccc(Br)cc1F)C(=O)c1ccccc12 (stereo unspecified)
inhibition [1]: inactive | inhibition (Rattus norvegicus [13]): inactive

CN1C(=O)c2ccc(Cl)cc2C(CC(N)=O)C1=O (stereo unspecified)
inhibition (Rattus norvegicus [14]): inactive | inhibition [1]: inactive | inhibition (Rattus norvegicus [15]): inactive

CON1C(=O)CC2(C(=O)N(Cc3ccc(Br)cc3F)C(=O)c3ccccc32)C1=O (stereo unspecified)
inhibition [1]: inactive | inhibition (Rattus norvegicus [16]): inactive

COC(=O)NC(=O)CC1C(=O)N(C)C(=O)c2ccccc21 (stereo unspecified)
Inhibition (Rattus norvegicus [17]): 37% | inhibition [1]: 61% | inhibition (Rattus norvegicus [18]): inactive | Inhibition (Rattus norvegicus [19]): 21% | Inhibition (Rattus norvegicus [20]): 59%

COc1ccc2c(c1)C(=O)N(Cc1ccc(Br)cc1F)C(=O)C2CC(=O)O (stereo unspecified)
inhibition (Rattus norvegicus [21]): inactive | inhibition [8]: 61% | inhibition (Rattus norvegicus [22]): inactive

CCOC(=O)NC(=O)CC1C(=O)N(C)C(=O)c2ccc(Cl)cc21 (stereo unspecified)
inhibition [1]: inactive | inhibition (Rattus norvegicus [23]): inactive | Inhibition (Rattus norvegicus [24]): 21%

O=C(O)CC1C(=O)N(Cc2nc3cc(C(F)(F)F)ccc3s2)C(=O)c2ccc(F)cc21 (stereo unspecified)
inhibition (Rattus norvegicus [25]): inactive | inhibition (Rattus norvegicus [26]): inactive | inhibition [8]: 62%
